Assay results reported in ChEMBL document CHEMBL1157223, “Lupeol long-chain fatty acid esters with antimalarial activity from Holarrhena floribunda” (J Nat Prod, 2006).
Converted amounts (≈) assume the structure as drawn. “And” between values parts separate entries of the source, which are not always exact repeats. Identical values can stand only once.

Assays:
Plasmodium falciparum [1] = experiment: Antimalarial activity after 48 hrs against Plasmodium falciparum W2 by [3H]hypoxanthine uptake
Plasmodium falciparum [2] = experiment: Antimalarial activity after 48 hrs against Plasmodium falciparum D6 by [3H]hypoxanthine uptake
Plasmodium falciparum [3] = experiment: Antimalarial activity after 24 hrs against chloroquine-sensitive Plasmodium falciparum 3D7 by [3H]hypoxanthine uptake; format: functional, organism-based
Method in brief: (§1)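 Human type B+ erythrocytes at 2% parasitemia and 4% hematocrit in RPMI-1640 (0.5% Albumax II, 16 µM hypoxanthine, HEPES, glucose); after 30 min at 37 °C, drug was added to final 1% parasitemia and 2% hematocrit. Test range 7.8–500 µM, with chloroquine at 3.9–500 nM and final DMSO under 2%. Incubation was 24 h, then [3H]-hypoxanthine for 18–24 h more; filters were counted. IC50 came from curve fitting, quadruplicates, 2–3 runs.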

Plasmodium falciparum [4] = experiment: Antimalarial activity against chloroquine-resistant Plasmodium falciparum FCR3 Gambia as 24 hrs [3H]hypoxanthine uptake; format: functional, organism-based; conditions: FCR-3/Gambia; method in brief: as §1

`C=C[C@H]1CN2CC[C@H]1C[C@H]2[C@H](O)c1ccnc2ccc(OC)cc12` [QUININE] gave an IC50 (Plasmodium falciparum [1]) of 67 mg/L (≈ 207 µM) and an IC50 (Plasmodium falciparum [2]) of 25 mg/L (≈ 77.1 µM).

In the case of `OC(c1cc(C(F)(F)F)nc2c(C(F)(F)F)cccc12)C1CCCCN1` (stereo not given) [MEFLOQUINE], the IC50 (Plasmodium falciparum [1]) is reported as 28.5 mg/L (≈ 75.3 µM) and the IC50 (Plasmodium falciparum [2]) is reported as 2550 mg/L (≈ 6740 µM).

In the case of `C=C(C)[C@@H]1CC[C@]2(C)CC[C@]3(C)[C@H](CC[C@@H]4[C@@]5(C)CC[C@H](OC(=O)CC(O)CCCCCCCCCCCCCCCCC)C(C)(C)[C@@H]5CC[C@]43C)[C@@H]12` (stereo not given in full), the IC50 (Plasmodium falciparum [3]) is reported as 282 µM and the IC50 (Plasmodium falciparum [4]) is reported as 269 µM.

With `C=C(C)[C@@H]1CC[C@]2(C)CC[C@]3(C)[C@H](CC[C@@H]4[C@@]5(C)CC[C@H](O)C(C)(C)[C@@H]5CC[C@]43C)[C@@H]12` [LUPEOL] the IC50 (Plasmodium falciparum [3]) was 106 µM and 45000 µg/mL and the IC50 (Plasmodium falciparum [4]) was 97 µM and 41000 µg/mL.

In the case of `C=C(C)[C@@H]1CC[C@]2(C)CC[C@]3(C)[C@H](CC[C@@H]4[C@@]5(C)CC[C@H](OC(=O)COCCCCCCCCCCCCCCCCCCCCCCCC)C(C)(C)[C@@H]5CC[C@]43C)[C@@H]12`, the IC50 (Plasmodium falciparum [3]) is reported as 135 µM and the IC50 (Plasmodium falciparum [4]) is reported as 84 µM and 69000 µg/mL.
